Data on 2 compounds can be found in ChEMBL document CHEMBL3525967, “In vitro glucuronidation of the antibacterial triclocarban and its oxidative metabolites” (Drug Metab Dispos, 2012).

One data set has as its system Liver. The experiment in a line: Intrinsic clearance in B6C3F1 mouse liver microsomes after 30 mins by LC-ESI-MS analysis. Format: ADME. The settings on record: 0.5 h. Put shortly:
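2'-OH-TCC at 0.2, 0.5, 1, 2, 3, 5, 10 and 50 µM incubated with liver microsomes (alamethicin, MgCl2, saccharolactone, UDPGA; 37 °C), sampled at 5, 10, 15 and 30 min. Samples ≥5 µM diluted 1:9 in ACN; LC-ESI-MS. KM and vmax fitted from rate vs concentration; intrinsic clearance derived from these; mean and SD of three.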
On the technique in general: Liver microsomes are a subcellular fraction often used to study metabolism.

In data set [1] the target is T1, UDP-glucuronosyltransferase 2B15 (Homo sapiens, UniProt P54855).
T1 sequence (P54855 whole entry): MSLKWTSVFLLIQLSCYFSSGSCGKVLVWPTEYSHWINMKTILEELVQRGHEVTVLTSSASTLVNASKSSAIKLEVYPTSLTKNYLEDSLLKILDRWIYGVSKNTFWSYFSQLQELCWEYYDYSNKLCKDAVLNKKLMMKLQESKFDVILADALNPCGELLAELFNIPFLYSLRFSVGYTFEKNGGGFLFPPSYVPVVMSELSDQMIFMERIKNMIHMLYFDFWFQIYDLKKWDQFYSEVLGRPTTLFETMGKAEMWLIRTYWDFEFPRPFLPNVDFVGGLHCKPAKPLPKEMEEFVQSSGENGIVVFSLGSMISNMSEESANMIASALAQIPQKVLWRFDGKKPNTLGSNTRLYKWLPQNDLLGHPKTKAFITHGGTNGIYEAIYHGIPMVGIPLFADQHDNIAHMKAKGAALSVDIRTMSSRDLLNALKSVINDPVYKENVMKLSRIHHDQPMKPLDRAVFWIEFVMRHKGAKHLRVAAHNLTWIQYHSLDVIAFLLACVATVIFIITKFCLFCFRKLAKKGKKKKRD
The experiment in a line: Drug metabolism assessed as human UGT2B15-mediated N'-glucuronide-triclocarban formation expressed in baculovirus infected insect sf9 cells incubated for 5 mins prior to UDPGA addition measured after 5 to 30 mins by LC-UV analysis. Format: ADME. Put shortly:
(§1)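 Microsomes or UGT Supersomes (5 µg protein) were held 15 min on ice with alamethicin in 100 mM potassium phosphate pH 7.4. TCC was added at 10 µM (2% DMSO) with 10 mM MgCl2 and 10 mM saccharolactone, pre-warmed 5 min at 37 °C, then started with UDPGA. Samples at 5, 10, 15 and 30 min were quenched in ACN. Product was read by LC-UV at 265 nm; rate came from regression over time, three incubations.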

Data set [2] is described as follows: Drug excretion in human urine. To be noted: read-out: Drug excretion. Format: ADME.
Data set [3] in a line: Drug excretion in Swiss webster mouse urine assessed as 2'-O-glucuronide-triclocarban formation at 5 mg/kg, po by LC-MS analysis. Format: ADME, organism-based. Also noted: dose 5 mg/kg, route oral. The settings on record: in vivo. Put shortly:
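Mice were housed two per metabolic cage, with blank urine collected over the 24 h before dosing. TCC was given by oral gavage as a 1 mg/mL solution in 20/80 DMSO/PEG400 (v/v) at 5 mg/kg. Urine was collected at 0-24 h and 24-48 h and analysed by online LC-MS. Values are the mean of two independent experiments.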

The target of data set [4] is T2, UDP-glucuronosyltransferase 1A9 (Homo sapiens, UniProt O60656).
T2 sequence (O60656 whole entry): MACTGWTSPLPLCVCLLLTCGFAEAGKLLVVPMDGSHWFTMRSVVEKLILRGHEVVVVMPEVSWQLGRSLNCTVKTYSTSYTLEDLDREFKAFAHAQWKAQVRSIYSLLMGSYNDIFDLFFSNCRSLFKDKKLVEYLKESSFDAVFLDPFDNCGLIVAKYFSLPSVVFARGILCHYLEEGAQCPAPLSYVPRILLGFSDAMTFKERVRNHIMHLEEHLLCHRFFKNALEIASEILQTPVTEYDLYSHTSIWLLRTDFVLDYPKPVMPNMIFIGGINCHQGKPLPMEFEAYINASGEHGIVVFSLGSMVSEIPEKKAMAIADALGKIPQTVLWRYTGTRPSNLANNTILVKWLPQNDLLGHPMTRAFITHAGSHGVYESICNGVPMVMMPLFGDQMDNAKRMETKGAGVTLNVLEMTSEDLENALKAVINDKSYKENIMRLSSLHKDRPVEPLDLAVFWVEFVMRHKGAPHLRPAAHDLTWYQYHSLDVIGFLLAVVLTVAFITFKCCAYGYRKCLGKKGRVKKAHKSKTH
The experiment in a line: Drug metabolism assessed as human UGT1A9-mediated N'-glucuronide-triclocarban formation expressed in baculovirus infected insect sf9 cells incubated for 5 mins prior to UDPGA addition measured after 5 to 30 mins by LC-UV analysis. Format: ADME. Put shortly:
as §1

A short description of data set [5]: Drug metabolism in cynomolgus monkey liver microsomes assessed as N-glucuronide-triclocarban formation incubated for 5 mins prior to UDPGA addition measured after 30 mins by LC-UV-ESI-MS/MS analysis. Format: ADME, Macaca fascicularis. To be noted: 0.5 h. Put shortly:
(§2)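 TCC was incubated at 10 µM (2% DMSO) in 100 mM phosphate pH 7.4 with alamethicin-treated microsomes or Supersomes, 10 mM MgCl2 and 10 mM saccharolactone. After 5 min pre-incubation at 37 °C, UDPGA was added to start the reaction. Protein was raised up to 2 mg/mL. Samples were quenched in ACN with 1 µM DCC internal standard, centrifuged, and N-glucuronides detected by LC-ESI-MS/MS in SRM mode.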

A short description of data set [6]: Drug metabolism in B6C3F1 mouse liver microsomes assessed as N-glucuronide-triclocarban formation incubated for 5 mins prior to UDPGA addition measured after 30 mins by LC-UV-ESI-MS/MS analysis. Format: ADME. To be noted: 0.5 h. Put shortly: as §2
The target of data set [7] is T3, UDP-glucuronosyltransferase 1A3 (Homo sapiens, UniProt P35503).
T3 sequence (P35503 whole entry): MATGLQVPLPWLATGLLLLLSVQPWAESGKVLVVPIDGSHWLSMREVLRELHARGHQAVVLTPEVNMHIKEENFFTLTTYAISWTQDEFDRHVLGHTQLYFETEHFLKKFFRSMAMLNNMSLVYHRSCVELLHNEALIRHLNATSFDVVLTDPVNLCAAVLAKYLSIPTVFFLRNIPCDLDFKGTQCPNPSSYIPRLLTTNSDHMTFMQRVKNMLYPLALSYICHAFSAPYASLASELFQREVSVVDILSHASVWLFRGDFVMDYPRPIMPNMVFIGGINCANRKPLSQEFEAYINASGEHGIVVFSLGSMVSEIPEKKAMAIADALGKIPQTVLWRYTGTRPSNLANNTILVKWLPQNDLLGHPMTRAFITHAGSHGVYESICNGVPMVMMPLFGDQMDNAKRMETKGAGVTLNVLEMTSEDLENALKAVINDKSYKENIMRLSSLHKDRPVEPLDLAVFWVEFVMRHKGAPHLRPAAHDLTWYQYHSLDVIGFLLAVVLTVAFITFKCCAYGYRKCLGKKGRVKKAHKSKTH
Briefly: Drug metabolism assessed as human UGT1A3-mediated N-glucuronide-triclocarban formation expressed in baculovirus infected insect sf9 cells incubated for 5 mins prior to UDPGA addition measured after 5 to 30 mins by LC-UV analysis. Format: ADME. Put shortly: as §1

`O=C(Nc1ccc(Cl)c(Cl)c1)Nc1ccc(Cl)cc1O` registered a CLH in the data set on Liver of 1450 µL/min/mg.

Regarding `O=C(Nc1ccc(Cl)cc1)Nc1ccc(Cl)c(Cl)c1` [TRICLOCARBAN], the Drug metabolism result in data set [1] was “metabolite_not_detected”; in data set [4], “metabolite_not_detected”; in data set [5], “metabolite_detected”; in data set [6], “metabolite_detected”; in data set [7] it was “metabolite_not_detected”. In addition, in data set [2], the dose excreted is 25%. For the same compound, the Drug excretion result in data set [3] was “metabolite_detected”.
